The structures appear in SMILES notation. Values joined by “and” are separate entries in the source; they are usually repeats but may differ in a detail not shown here. Equal values may be shown once. The whole screen tested about 350,000 compounds, of which about 740 (0.21%) were called active. Only a selection was taken, and actives are over-represented in it overall. Values without a mark were called inactive.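 How the source made its calls: active means every replicate reaching activation of at least 50%, whatever the mean replicate activation; inconclusive means replicates that disagree or another doubt; inactive means the rest.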

This assay can be described thus: compounds raising PGC1a acetylation signal, primary screen, PGC1a modulator project, cell-based, U2OS, AlphaScreen, signal-increasing mode (AID 651723). To be noted: overnight, at 15.6 µM, stronger effect = higher value. The method in brief: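 detection = AlphaScreen lysate read | assay system = U2OS cells expressing flag-PGC1a plus GCN5 | input = 7000 cells/well | dosing = one concentration | times = compound overnight at 37 °C, each detection step 1 h RT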
(Bead proximity is the source of the signal in Alpha formats.)
On to `C[C@H](CO)N1C[C@H](C)[C@H](CN(C)Cc2ccc(C(=O)O)cc2)Oc2ncc(-c3ccccc3)cc2C1=O`, for which the activation is -41.5%.
The value for `COc1ccc(NC(=O)/C(Cl)=C(/Cl)S(=O)Cc2ccc(C)cc2)cn1` (stereo unspecified) was -69.3%; that for `O=C(Nc1ccc2c(c1)OCO2)N[C@H]1CC[C@H](CCNC(=O)C2CCC2)O[C@@H]1CO` was -46.2%.
The same measure for `COc1ccc(Oc2c(Cl)cnn(-c3ccccc3)c2=O)cc1`: 112% (active); for `COc1ccc(S(=O)(=O)N2CCN(C(=O)c3cccs3)CC2)cc1OC`: -44%; for `O=C(/C=C/Sc1ncn[nH]1)c1ccc(Cl)cc1`: 109% (active).
For `CC1(C)CCSC(/C=C/c2ccccc2)=N1`, the activation was 183% (active).
As for `CN1OC[C@@H]2CN(S(=O)(=O)c3cccc4ccccc34)[C@H](c3ccc(N4CCCCC4)cc3)C[C@@H]21`, the activation was -47.9%.
Turning to `CCc1ccc(NC(=O)CSc2nnc(-c3cnccn3)n2Cc2ccco2)cc1`, the activation is -45.6%.
The same measure for `Cc1nc(SCC(=O)NC2CCCC2)[nH]c(=O)c1C`: -42.3%; for `C[C@@H]1CCCCO[C@@H](CN(C)CC2CC2)[C@@H](C)CN([C@H](C)CO)C(=O)c2cc(NC(=O)C3CCCCC3)ccc2O1`: -52.5%; for `C[C@@H]1CCCCO[C@@H](CN(C)CC2CC2)[C@H](C)CN([C@H](C)CO)C(=O)c2cc(NS(=O)(=O)c3ccccc3)ccc2O1`: -56.4%.
Take `CCOC(=O)c1ccc2[nH]c(C)c(CN3CCN(C)CC3)c(=O)c2c1`: the activation was -59.3%.
As for `Cc1cc(C(=O)N/N=C\C(Br)=C\c2ccccc2)c(C)o1`, the activation is 85.5% (active).
The same measure for `O=C(NCc1ccccc1)C(c1ccccc1)N(C(=O)c1csnn1)c1ccc(F)cc1` (stereo unspecified): 85.7% (active); for `CC[C@H]1CN2CCc3cc(OC)c(OC)cc3[C@@H]2C[C@@H]1C[C@H]1NCCc2cc(OC)c(OC)cc21`: -83.7%; for `Cn1c2c(c(=O)n(C)c1=O)C(c1cccc(F)c1)C(C#N)=C(N)O2` (stereo unspecified): -80.9%.
The same measure for `O=[N+]([O-])c1ccc(C=Nc2ccc(Cl)cc2Cl)s1`: 68.4% (active); for `Cc1ccc(-c2c[n+](CC(=O)Nc3ccccc3)c3n2CCC3)cc1`: -43.3%.
Take `Cc1cccc(-c2ccc(C3[C@@H]4CN(C(=O)Nc5ccc(C(F)(F)F)cc5)C[C@H]3N4)cc2)c1` (stereo partly specified): the activation is -92.4% and -92.8%.
The value for `CC(C)c1cc(C(=O)N/N=C/C(Br)=C/c2ccccc2)n[nH]1` was 125% (active).
For the compound `Clc1ccc(-c2nnc(-c3ccccc3)nc2N2CCSCC2)cc1`, the activation is 80.9% (active).
The value for `NC(=O)N/N=C\c1cccs1` was -76.7%; that for `COc1cc(NC(=O)c2[nH]cnc2C(N)=O)cc(C(=O)Nc2cccc(C(F)(F)F)c2)c1` was -62.8%; that for `CCc1ccc(NC(=O)Nc2ccncc2)cc1` was -48.9%.
The same measure for `Cc1cccc(CS(=O)(=O)c2ncc(Cl)c(C(=O)Nc3ccc(F)cc3)n2)c1`: 138% (active); for `COCC(=O)Nc1ccc2c(c1)OC[C@H](C)N(C(=O)c1ccccc1F)C[C@H](C)[C@H](OC)CN(C)C2=O`: -42.9%; for `COc1ccc(C(=O)NN(C)c2nc(-c3ccccc3)cc(C)c2S(C)(=O)=O)cc1`: 87.7% (active).
For the compound `N#Cc1cccc(NC(=O)COC(=O)c2ccccc2C(=O)c2ccc(Cl)c([N+](=O)[O-])c2)c1`, the activation was -46.9%.
The same measure for `COc1ccc(C(=O)/C=C/c2cccnc2)c(OC)c1`: 70.7% (active); for `O=C(NC1=CC(=O)c2ccccc2C1=O)c1ccccc1`: -80.8%.
The same measure for `CN1/C(=C\C(=O)c2oc3ccccc3c2N)C(C)(C)c2ccccc21`: -86.9%.
In the case of `CCCCC(=O)Nc1ccc(C(=O)NCCCn2ccnc2)cc1`, the activation was 71.6% (active).
The same measure for `CC(=O)NC1CCN(CC(=O)Nc2nccs2)CC1`: -50.3%; for `Cc1noc(C)c1S(=O)(=O)Nc1ccc2c(c1)C(=O)N([C@@H](C)CO)C[C@@H](C)[C@@H](CN(C)S(=O)(=O)c1ccccc1)O2`: -50.3%; for `CCN(CC)C(=O)c1ccc(O)c(OC)c1`: -55.9%.
Regarding `CCn1c(/C=C/c2ccc([N+](=O)[O-])o2)nc2ccccc2c1=O`, the activation is 149% (active).
`CCc1ccc(N2CC(O)=C(c3nc4ccccc4c(=O)[nH]3)C2=N)cc1`: the activation was 165% (active).
On to `CN1CCc2c(sc3c2c(NCc2ccco2)nc2nnnn23)C1`, for which the activation is -44.7%.
The value for `O=S(=O)(c1ccc(Br)cc1)n1ccc2ccccc21` was -40.2%; that for `Cc1cc(C)c2c(-n3cccc3)c(C(=O)NNS(=O)(=O)c3ccc(F)cc3)sc2n1` was 132% (active); that for `CCOC(=O)CSc1nccc(N(C)C)c1C#N` was -9.86%.
The value for `Cc1csc(NC(=O)NC2(C(F)(F)F)Oc3ccccc3O2)n1` was 74.6% (active); that for `N#Cc1ccc(-c2ccc([C@@H]3[C@H]4CNC[C@@H]3N4Cc3ccc4c(c3)OCO4)cc2)cc1` was -48.1%; that for `Cc1cccc(C2C3=C(CCCC3=O)N=C3c4ccccc4C(=O)C32)c1` (stereo unspecified) was 80% (active).
Regarding `O=C(CSc1nnc(Cn2cnc3ccccc32)o1)c1ccccc1`, the activation is 59.8% (active).
The value for `CN(C)c1ccc(-n2cccc2/C=N/n2cnnc2)cc1` was -55.5%.
The same measure for `C[C@H](CO)N1C[C@H](C)[C@@H](CN(C)Cc2cccnc2)Oc2cc(C3=CCCC3)ccc2S1(=O)=O`: -50.5%; for `CCOC(=O)c1c(NC(=O)CSc2cn(CC)c3ccccc23)sc2c1CCC2`: 67.2% (active).
The same measure for `S=C1NC(c2ccccc2)=NCN1c1ccc(Br)cc1`: -80.9%; for `Cc1nc(Nc2ccc3c(c2)OCCO3)c2nnn(Cc3ccccc3Cl)c2n1`: -56.2%; for `Cc1noc(C)c1S(=O)(=O)N(C)C[C@H]1Oc2ccc(NS(=O)(=O)c3cccs3)cc2C(=O)N([C@H](C)CO)C[C@H]1C`: -48%.
For `NC(=NC(=O)c1ccccc1)N1CCOCC1`, the activation is -84.1%.
For `Cc1cc(C(=O)NNS(=O)(=O)c2ccccc2C(F)(F)F)nn1C(C)(C)C`, the activation was 259% (active).
The same measure for `COCC(=O)Nc1ccc2c(c1)OC[C@@H](C)N(CCc1ccccc1)C[C@H](C)[C@@H](OC)CN(C)C2=O`: -52.2%; for `Cc1[nH]c(=O)c(C(=O)/C=C/c2ccccc2)c2c1CCCC2`: -53.2%; for `Cc1cc(C)n(-c2nc(O)cc(=O)[nH]2)n1`: -36.3%.
The value for `N#Cc1c(N)nc2c3c(sc(=N)c2c1N)NC(=O)CC3c1ccccc1Cl` (stereo unspecified) was 67.8% (active); that for `CC(C)CCNc1nc(N2CCCC2)c2c(c1C#N)CCN(C)C2` was 102% (active); that for `COc1ccc(-c2ccc(CCC(=O)O)n2NC(=O)c2ccc(C(C)(C)C)cc2)cc1` was -43.5%.
The value for `O=C(Nc1cccc(Cl)c1)c1cncn1-c1ccc(F)cc1` was -44.8%.
Consider `COc1ccc(C2CC(c3cccs3)=NN2c2nc(C)c(C(C)=O)s2)cc1OC` (stereo unspecified), for which the activation is 83.1% (active).
The same measure for `CCOC(=O)C1=CC[C@@H](c2ccccc2)N(S(=O)(=O)c2ccc(C)cc2)[C@H]1c1ccc(CC)cc1`: 75.7% (active); for `N#Cc1ccc(-c2ccc(C3[C@@H]4CN(S(=O)(=O)c5ccc(F)cc5)C[C@H]3N4)cc2)cc1` (stereo partly specified): -58.1%.
The value for `N=C1C(c2nc3ccccc3s2)=C(O)CN1NC(=O)c1ccc([N+](=O)[O-])cc1` was -100%; that for `COc1ccc(C(=O)Nc2nc(-c3ccc(OC)cc3)c(-c3ccc([N+](=O)[O-])cc3)s2)cc1` was 55.6% (active); that for `COCCNC(=O)CSc1nc2c(n1-c1ccccc1)CCCC2` was -43.7%.
The same measure for `COc1ccc(-c2cc(=O)c3c(O)cc(O[C@@H]4O[C@H](CO[C@@H]5O[C@@H](C)[C@H](O)[C@@H](O)[C@H]5O)[C@@H](O)[C@H](O)[C@H]4O)cc3o2)cc1O`: -49.5%; for `O=C1CN(S(=O)(=O)Cc2ccccc2)C[C@@H]2[C@@H](c3ccc(C#Cc4cccc(F)c4)cc3)[C@@H](CO)N12`: 60.3% (active); for `Cc1nc2ccccc2c(=O)n1NC(=O)c1ccc(Cl)c([N+](=O)[O-])c1`: -44.8%.
For `CC(C)C#Cc1cnc2c(c1)C(=O)N([C@@H](C)CO)C[C@@H](C)[C@@H](CN(C)C(=O)CN1CCOCC1)O2`, the activation is -58.3%.
The value for `C=CCn1c(=NC(=O)c2ccc(S(=O)(=O)N3CCCC3)cc2)sc2cc(NC(C)=O)ccc21` was -51.1%; that for `O=S(=O)(NCc1ccccc1Br)c1ccccc1Br` was 55.2% (active).
The same measure for `CCOc1ccccc1CN1CCN(C2CCC2)CC1CCO` (stereo unspecified): -74.8%; for `CC/C(=N\NC(=O)c1ccccc1Cl)c1ccc(Br)s1`: -82.8%.
With `COc1cccc(CNC(=O)CCC2CCCN(Cc3ccc(OC(F)F)cc3)C2)c1` (stereo unspecified), the activation was -52.5%.
